Source: PubChem BioAssay (several laboratories)
RanGTP-Impb inh: inhibitors of RanGTP-importin-beta interaction, primary screen, biochemical, FRET, CFP-Ran, YFP-importin-beta, homogeneous | 300,000 compounds, 1.1% hits | inhibition, % (no concentration beside the values) | cell-free CFP-Ran/YFP-importin-beta FRET ratio | AID 2216;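 active = more than half of the replicate wells show a fall in the fluorescence ratio signal beyond about 16%, limit read from the data, passing the limit was not always enough; inconclusive = exactly half of the replicate wells pass the set limit; inactive = fewer than half of replicates pass the limit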;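 note: 0% = DMSO wells and 100% = Ran loaded with GDP instead of GTP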
CaV13 ICDI inh: Primary screen for inhibitors of IQ motif and Ca2+-dependent inactivation inhibitor domain binding in CACNA1D, Förster resonance energy transfer in living cells, …. HEK cells, CFP/YFP FRET ICDI-IQ, plate reader, 10 min; percent FRET-ratio fall versus neutral wells. inhibition, % at 12.3 µM. 340,000 compounds, 0.098% hits. AID 743397;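 active = mean replicate inhibition of at least 30% and at least 1% of replicates passing that level; inconclusive = only one of the two criteria is met; inactive = neither criterion is met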;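 note: 0% = median of the neutral control wells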
Runt-CBFb FRET: Runt domain-CBFb interaction inhibition; 220,000 compounds, 0.46% hits; Cerulean-Runt/Venus-CBFb FRET ratio 530/480, 1 h; inhibition, % at 20 µM; Q01196+Q13951;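 active = inhibition over about 50% at 20 µM in the single-dose screen, limit read from the data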;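 note: 0% = DMSO wells and 100% = excess unlabeled CBFb competitor control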
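Measured by: fluorescence energy transfer, 422 nm excitation, 530/480 nm emission; test system: Cerulean-tagged RUNX1 Runt domain (FRET donor) fusion protein; buffer or medium: Tris pH 7.5 buffer with BSA; compound: one dose, 20 µM compound, 1% DMSO; times: two 1 h room-temperature incubations shielded from light; benchmarks: unlabeled CBFb 5 µM, positive control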
Runt-SMMHC FRET: Runt domain-CBFb-SMMHC interaction inhibition; 220,000 compounds, 0.74% hits; Q01196+Q13951; Cerulean-Runt/Venus-CBFb-SMMHC FRET ratio 530/480, 1 h; inhibition, % at 20 µM; AID 1434;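 active = mean inhibition across duplicate retests at 20 µM reaching about 50%, limit read from the data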;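 note: 0% = DMSO wells and 100% = wells with excess untagged CBFb-SMMHC; inhibitors lower the FRET ratio by blocking Runt binding to CBFb-SMMHC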
Hck-Nef inh: human Hck-Nef kinase inhibition | P08631 | Recombinant Hck-YEEI plus Nef, Z-Lyte FRET kinase assay | inhibition, % at 20 µM | 220,000 compounds, 0.68% hits;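 active = Hck-Nef kinase inhibition above about 50%, limit read from the data; inactive = inhibition below that limit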;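 note: 0% = DMSO with Hck plus Nef and 100% = Hck alone without Nef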
Target sequence (P08631 whole entry, looked up): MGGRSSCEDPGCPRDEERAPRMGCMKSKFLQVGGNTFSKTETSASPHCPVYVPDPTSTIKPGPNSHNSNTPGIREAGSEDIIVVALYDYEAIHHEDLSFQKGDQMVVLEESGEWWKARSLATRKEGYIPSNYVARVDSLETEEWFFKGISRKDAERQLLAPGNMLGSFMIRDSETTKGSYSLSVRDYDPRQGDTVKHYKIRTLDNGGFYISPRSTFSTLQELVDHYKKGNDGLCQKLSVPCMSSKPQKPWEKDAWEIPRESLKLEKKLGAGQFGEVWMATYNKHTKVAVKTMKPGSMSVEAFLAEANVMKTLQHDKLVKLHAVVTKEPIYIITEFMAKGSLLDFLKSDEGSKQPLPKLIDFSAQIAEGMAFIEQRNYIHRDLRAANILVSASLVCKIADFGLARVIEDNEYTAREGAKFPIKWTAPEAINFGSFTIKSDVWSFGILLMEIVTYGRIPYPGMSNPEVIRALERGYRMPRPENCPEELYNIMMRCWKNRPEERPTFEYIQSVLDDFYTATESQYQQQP
YIC counter: counter-screen YIC FRET for RanGTP-importin-beta inhibitors | 1,000 compounds, 40% hits | shares compounds with RanGTP-Impb inh | Purified YIC probe, intramolecular FRET ratio YFP/CFP | IC50, µM;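 active = fitted half-maximal inhibitory concentration no more than tenfold above the top dose tested; inconclusive = flat fit with 30 to 70% activity, or poor fit; inactive = half-maximal concentration beyond tenfold above the top dose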
Active calls of the source: *; ? = inconclusive; · = not tested or not shown. In the library only some 1.5% were active in any assay of this set; here they are far more common.

SMILES	RanGTP-Impb inh	CaV13 ICDI inh	Runt-CBFb FRET	Runt-SMMHC FRET	Hck-Nef inh	YIC counter
N#Cc1cc(NCC2CCCO2)c([N+](=O)[O-])cc1C#N (stereo unspecified)	23*	-17	0	-1	2	>50
COc1ccc(NC(=O)c2ccc3snnc3c2)cc1	96*	·	2	-6	9	>50
Cc1cc(NC(=O)c2sc3ccccc3c2O)no1	17*	-5	·	·	·	?
Cc1ccc(Cn2c(C)c(C(=O)NCc3cccc(C(F)(F)F)c3)sc2=O)cc1	·	-12	·	·	·	·
Cc1ccc(S(=O)(=O)N2CCSC2=Nc2ccccc2)cc1	-1	·	-1	0	13	·
O=C(Oc1ccc2c(c1)O/C(=C\c1ccncc1)C2=O)c1cccs1	-135	-11	-116	-81	37	·
O=C(O)c1ccc(NC2OC[C@@H](O)[C@H](O)[C@H]2O)cc1 (stereo partly specified)	-5	-4	·	·	·	·
O=[N+]([O-])c1ccc(N/N=C/c2cccc(O)c2O)c(S(=O)(=O)N2CCOCC2)c1	-3	-13	10	3	21	·
COc1cc2cc(C(=O)NCCc3c[nH]c4ccccc34)c(N)nc2cc1OC	·	-8	·	·	·	·
COc1cc(CN2CCN(Cc3c[nH]c4ccccc34)CC2CCO)cc(OC)c1 (stereo unspecified)	21*	-3	·	·	·	>50
Cc1cccc(C)c1NC(=O)/C(C#N)=C/c1cccs1	1	-4	-1	0	0	·
CCN(CC)C(=O)Oc1ccc2c(c1)O/C(=C\c1ccco1)C2=O	18*	-20	·	·	·	8.2*
O=C(CSc1n[nH]c(=O)[nH]c1=O)N/N=C/C=C/c1ccccc1	0	-2	2	0	0	·
Cc1[nH]nc2c1C(c1ccoc1)C(C#N)=C(N)O2 (stereo unspecified)	21*	-4	·	·	2	>50
CC(=O)NC1C(=O)N(CCN2CCOCC2)c2ccc(F)cc21 (stereo unspecified)	1	-4	·	·	·	·
O=C(Cn1nc(-c2ccccc2)ccc1=O)Nc1ccc(-n2cnnn2)cc1	1	-4	3	-5	11	·
COc1ccc(S(=O)(=O)N(Cc2ccccc2)Cc2nc3ccccc3c(=O)[nH]2)cc1	4	-2	1	4	0	·
CCCc1cc(NCCN(C)C)n2c(nc3ccccc32)c1C#N	5	-6	·	·	·	·
CN1CCN(C(=O)c2cc3nc(-c4ccccc4)cc(C(F)(F)F)n3n2)CC1	22*	-6	-3	2	0	>50
Nc1nonc1-n1nnc(C(=O)N/N=C/c2ccccc2)c1CSc1ccc(Cl)cc1	17*	-5	1	-4	1	>50
CCN1CCc2c(sc(NC(=O)Cc3ccccc3)c2C(=O)OC)C1	42*	-3	·	·	·	>50
COc1ccc(N2CCN(C(=O)c3sc4ncn(CC(=O)N5CCCCC5)c(=O)c4c3C)CC2)cc1	2	-2	·	·	·	·
CCN(CC)c1ccc(NC(=O)Cn2c(C(C)NC(=O)c3ccccc3)nc3ccccc32)cc1 (stereo unspecified)	-2	-15	6	3	15	·
Cc1sc(NC(=O)c2ccccc2)c(C#N)c1-c1ccccc1	39*	-8	2	2	-1	>50
COc1ccccc1C(=O)NCCNc1nc2cc(C)cc(C)c2cc1C#N	19*	-2	·	·	·	40*
SMILES	RanGTP-Impb inh	CaV13 ICDI inh	Runt-CBFb FRET	Runt-SMMHC FRET	Hck-Nef inh	YIC counter
COc1cccc(NC(=O)Nc2ccc3c(c2)N(C)C(=O)CS3)c1	20*	-4	-1	-3	-1	>50
O=C(NCc1ccncc1)C(=O)Nc1nc(C23CC4CC(CC(C4)C2)C3)cs1	-1	-7	-17	-22	-1	·
COCCNc1cc(C)nc2cc(-c3ccc(C)cc3)nn12	19*	1	3	25	13	3.8*
O=c1c(Cl)c(N2CCN(S(=O)(=O)c3ccccc3)CC2)cnn1-c1ccccc1	2	-8	-7	-1	6	·
CCOC(=O)N1CCN(c2nc(=S)n(-c3ccccc3)c(C)c2C(C)=O)CC1	-2	-1	0	-5	0	·
COc1cccc(N2CC(C(=O)Nc3nnc(SCCC4OCCO4)s3)CC2=O)c1 (stereo unspecified)	2	-3	·	·	·	·
CC(=O)c1c(N2CCN(C)CC2)nc(=S)n(-c2cc(C)ccc2C)c1C	34*	-5	42	74*	-6	>50
Cc1c2ccccc2nc2c(F)c(NCCO)c(F)c(F)c12	-10	-10	2	3	-2	·
CCOC(=O)C1CCCN(Cc2c(C(=O)N3CCOCC3)nc3ccccn23)C1 (stereo unspecified)	-3	3	1	0	6	·
C=CCN(C(=O)c1csnn1)C(C(=O)NC(C)(C)C)c1ccncc1 (stereo unspecified)	7	-4	1	-3	20	·
CCn1c(C(=O)Nc2ccsc2C(=O)OC)cc2sc(Cl)cc21	20*	-7	-3	8	2	47*
CCc1ccc(OC(=O)c2cncc(Br)c2)cc1	1	-19	·	·	·	·
CCOC1=C/C(=C/c2c(N)n3nc(-c4ccccc4)sc3nc2=O)C=CC1=O	-1	-6	-31	-120	9	·
Cc1ccc(-c2cc3nc(-c4ccccc4)cc(N4CCC5(CC4)OCCO5)n3n2)cc1	29*	·	-5	-3	6	5.6*
COCCNC(=O)c1cnn2c(C(F)F)cc(-c3ccc(C)cc3)nc12	18*	-7	46	92	-7	42*
CC(=O)N(/N=C1\Sc2ccccc2C1=O)c1ccccc1C	24*	-3	·	-9	0	40*
COc1ccc2[nH]c(C)c(-c3csc(N)n3)c2c1	-1	-6	·	·	·	·
COc1ccc(CNC(=O)c2sc(=O)n(Cc3ccc(-c4ccccc4)cc3)c2C)cc1OC	·	-7	·	·	·	·
CSc1ncccc1C(=O)OCC(=O)c1cc2ccccc2o1	19*	-10	-4	0	1	>50
Cc1cc(Nc2ccccc2)nc2cc(O)ccc12	18*	-4	43	64*	-4	49*
Cc1c(Br)c(C(=O)NCc2cc3cc(Cl)ccc3[nH]2)nn1C	-1	-6	-2	-2	7	·
C=CCn1c(SCC(=O)Nc2sccc2C(N)=O)nc2ccccc2c1=O	19*	-5	-1	0	-21	>50
COc1ccccc1/C=C/c1nc(C#N)c(N(C)C)o1	28*	-1	·	·	·	13*
OCC(Cc1ccccc1)NCc1ccccc1C(F)(F)F (stereo unspecified)	?	-3	-1	4	-2	·
COCCNC(=O)/C(C#N)=C/c1c(N2CCN(c3ccccc3)CC2)nc2ccccn2c1=O	5	-2	·	·	·	·
CCOc1ccccc1CN1CCCC(CNC(=O)Cc2ccc(OC)cc2)C1 (stereo unspecified)	?	-2	·	·	·	·
O=C(Nc1cccc(C(F)(F)F)c1)c1cc[n+]([O-])cc1	1	-2	·	·	·	·
CCOc1ccc(N(CC(N)=O)S(=O)(=O)c2ccc(F)cc2)cc1	0	-3	0	-3	-10	·
